Laboratory results: ChEMBL document CHEMBL2034910, “Synthesis, biological evaluation and 3D-QSAR studies of novel 4,5-dihydro-1H-pyrazole niacinamide derivatives as BRAF inhibitors” (Bioorg Med Chem, 2012)

What was measured:
[1] = Inhibition of mouse full length GST-tagged BRAF V600E mutant-mediated Mek1 phosphorylation preincubated for 1 hr prior to substrate addition measured after 25 mins by PAGE analysis
[2] = Antiproliferative activity against human WM266.4 cells after 24 hrs by MTT assay; type: functional; details: WM 266-4, 24 h
Method in brief: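 WM266.5 (so in the source) melanoma cells in DMEM/10% FBS, 37 °C, 5% CO2; seeded 1000 cells/well and left 24 h to reattach. DMSO stocks (20 mM) serially diluted in medium to final 100 µM–0.005 µM. Exposure 24 h at 37 °C. Viability by MTT reduction, absorbance at 590 nm; GI50 calculated.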

[3] = Acute oral toxicity in po dosed rat after 14 days; type: organism-based; details: in vivo
Method in brief: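 Single 5000 mg/kg dose given by oral gavage to ten healthy rats. Mortality, gross toxicity signs and behavioural changes were checked at least once daily for 14 days. Body weights were taken before dosing and on days 7 and 14.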

IC50 [1] | pIC50 [1] | SMILES | GI50 [2] | LD50 at 336 h [3]
4.58 µM | 5.339 | COc1ccc(C2=NN(C(=O)c3cncc(Br)c3)C(c3ccc(OC)cc3)C2)cc1 (stereo not drawn) | 7.56 µM | 
7.56 µM | 5.121 | COc1ccc(C2=NN(C(=O)c3ccc(Cl)nc3)C(c3ccc(OC)cc3)C2)cc1 (stereo not drawn) | 6.45 µM | 
5.14 µM | 5.289 | COc1ccc(C2=NN(C(=O)c3ccc(C)nc3Cl)C(c3ccc(OC)cc3)C2)cc1 (stereo not drawn) | 5.74 µM | 
6.14 µM | 5.212 | COc1ccc(C2=NN(C(=O)c3cccnc3Cl)C(c3ccc(OC)cc3)C2)cc1 (stereo not drawn) | 4.35 µM | 
3.42 µM | 5.466 | COc1ccc(C2=NN(C(=O)c3ccc(C)nc3)C(c3ccc(OC)cc3)C2)cc1 (stereo not drawn) | 4.93 µM | 
0.38 µM | 6.42 | COc1ccc(C2=NN(C(=O)c3cncc(Br)c3)C(c3ccc(Cl)cc3)C2)cc1 (stereo not drawn) | 1.29 µM | 
0.51 µM | 6.292 | COc1ccc(C2=NN(C(=O)c3ccc(Cl)nc3)C(c3ccc(Cl)cc3)C2)cc1 (stereo not drawn) | 1.45 µM | 
0.58 µM | 6.237 | COc1ccc(C2=NN(C(=O)c3ccc(C)nc3Cl)C(c3ccc(Cl)cc3)C2)cc1 (stereo not drawn) | 1.44 µM | 
0.47 µM | 6.328 | COc1ccc(C2=NN(C(=O)c3cccnc3Cl)C(c3ccc(Cl)cc3)C2)cc1 (stereo not drawn) | 0.78 µM | 
3.51 µM | 5.455 | COc1ccc(C2=NN(C(=O)c3cncc(Br)c3)C(c3ccc(Br)cc3)C2)cc1 (stereo not drawn) | 5.63 µM | 
6.89 µM | 5.162 | COc1ccc(C2=NN(C(=O)c3ccc(Cl)nc3)C(c3ccc(Br)cc3)C2)cc1 (stereo not drawn) | 7.13 µM | 
6.76 µM | 5.17 | COc1ccc(C2=NN(C(=O)c3ccc(C)nc3Cl)C(c3ccc(Br)cc3)C2)cc1 (stereo not drawn) | 8.47 µM | 
5.57 µM | 5.254 | COc1ccc(C2=NN(C(=O)c3cccnc3Cl)C(c3ccc(Br)cc3)C2)cc1 (stereo not drawn) | 3.05 µM | 
4.23 µM | 5.373 | COc1ccc(C2=NN(C(=O)c3ccc(C)nc3)C(c3ccc(Br)cc3)C2)cc1 (stereo not drawn) | 4.28 µM | 
4.27 µM | 5.272 | COc1ccc(C2=NN(C(=O)c3cncc(Br)c3)C(c3ccc(OCc4ccccc4)cc3)C2)cc1 (stereo not drawn) | 6.24 µM | 
6.78 µM | 5.369 | COc1ccc(C2=NN(C(=O)c3ccc(Cl)nc3)C(c3ccc(OCc4ccccc4)cc3)C2)cc1 (stereo not drawn) | 10.6 µM | 
3.01 µM | 5.521 | COc1ccc(C2=NN(C(=O)c3ccc(C)nc3Cl)C(c3ccc(OCc4ccccc4)cc3)C2)cc1 (stereo not drawn) | 10.5 µM | 
6.49 µM | 5.188 | COc1ccc(C2=NN(C(=O)c3cccnc3Cl)C(c3ccc(OCc4ccccc4)cc3)C2)cc1 (stereo not drawn) | 9.15 µM | 

IC50 [1] | pIC50 [1] | SMILES | GI50 [2] | LD50 at 336 h [3]
1.63 µM | 5.788 | COc1ccc(C2=NN(C(=O)c3ccc(C)nc3)C(c3ccc(OCc4ccccc4)cc3)C2)cc1 (stereo not drawn) | 7.95 µM | 
7.61 µM | 5.119 | O=C(c1cncc(Br)c1)N1N=C(c2ccc(Cl)cc2)CC1c1ccc(OCc2ccccc2)cc1 (stereo not drawn) | 8.13 µM | 
16.4 µM | 4.784 | O=C(c1ccc(Cl)nc1)N1N=C(c2ccc(Cl)cc2)CC1c1ccc(OCc2ccccc2)cc1 (stereo not drawn) | 13.2 µM | 
12.9 µM | 4.89 | Cc1ccc(C(=O)N2N=C(c3ccc(Cl)cc3)CC2c2ccc(OCc3ccccc3)cc2)c(Cl)n1 (stereo not drawn) | 11.4 µM | 
4.42 µM | 5.355 | O=C(c1cccnc1Cl)N1N=C(c2ccc(Cl)cc2)CC1c1ccc(OCc2ccccc2)cc1 (stereo not drawn) | 7.71 µM | 
7.02 µM | 5.154 | Cc1ccc(C(=O)N2N=C(c3ccc(Cl)cc3)CC2c2ccc(OCc3ccccc3)cc2)cn1 (stereo not drawn) | 9.2 µM | 
4.77 µM | 5.321 | O=C(c1cncc(Br)c1)N1N=C(c2ccc(Cl)cc2)CC1c1ccc(Cl)cc1 (stereo not drawn) | 6.09 µM | 
7.16 µM | 5.145 | O=C(c1ccc(Cl)nc1)N1N=C(c2ccc(Cl)cc2)CC1c1ccc(Cl)cc1 (stereo not drawn) | 9.89 µM | 
7.77 µM | 5.11 | Cc1ccc(C(=O)N2N=C(c3ccc(Cl)cc3)CC2c2ccc(Cl)cc2)c(Cl)n1 (stereo not drawn) | 8.87 µM | 
2.12 µM | 5.672 | O=C(c1cccnc1Cl)N1N=C(c2ccc(Cl)cc2)CC1c1ccc(Cl)cc1 (stereo not drawn) | 3.58 µM | 
3.58 µM | 5.446 | Cc1ccc(C(=O)N2N=C(c3ccc(Cl)cc3)CC2c2ccc(Cl)cc2)cn1 (stereo not drawn) | 3.79 µM | 
7.82 µM | 5.107 | O=C(c1cncc(Br)c1)N1N=C(c2ccc(Cl)cc2)CC1c1ccc(Br)cc1 (stereo not drawn) | 8.01 µM | 
7.34 µM | 5.134 | O=C(c1ccc(Cl)nc1)N1N=C(c2ccc(Cl)cc2)CC1c1ccc(Br)cc1 (stereo not drawn) | 9.87 µM | 
7.35 µM | 5.134 | Cc1ccc(C(=O)N2N=C(c3ccc(Cl)cc3)CC2c2ccc(Br)cc2)c(Cl)n1 (stereo not drawn) | 10.8 µM | 
8.67 µM | 5.062 | O=C(c1cccnc1Cl)N1N=C(c2ccc(Cl)cc2)CC1c1ccc(Br)cc1 (stereo not drawn) | 7.45 µM | 
7.05 µM | 5.152 | Cc1ccc(C(=O)N2N=C(c3ccc(Cl)cc3)CC2c2ccc(Br)cc2)cn1 (stereo not drawn) | 7.65 µM | 
0.06 µM |  | CNC(=O)c1cc(Oc2ccc(NC(=O)Nc3ccc(Cl)c(C(F)(F)F)c3)cc2)ccn1 [SORAFENIB] | 8.12 µM | 

SMILES | IC50 [1] | pIC50 [1] | GI50 [2] | LD50 at 336 h [3]
COc1ccc(C2=NN(C(=O)c3ccc(C)nc3)C(c3ccc(Cl)cc3)C2)cc1 (stereo not drawn) | 0.2 µM | 6.796 | 0.89 µM | > 5000 mg/kg
